According to ChEMBL document CHEMBL1146312, “Synthesis of OSW saponin analogs with modified sugar residues and their antiproliferative activities” (Bioorg Med Chem Lett, 2007):

Legend:
Format in all cases: functional, cell-based
Jurkat = test: Antiproliferative activity against human Jurkat cells
Summary of the method: (§1)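 Proliferation of human RKO colon carcinoma, Jurkat T-cell leukemia and HeLa cervical cancer cells was followed by [3H]-thymidine incorporation. IC50 values were taken from this read-out.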

HeLa = test: Antiproliferative activity against human HeLa cells; summary of the method: as §1
RKO = test: Antiproliferative activity against human RKO cells; summary of the method: as §1

Row | SMILES | IC50 (Jurkat) [nM] | IC50 (HeLa) [nM] | IC50 (RKO) [nM]
1 | CCCCCCCCCCCCOC(=O)[C@@H](C)[C@@]1(O)[C@@H](O[C@@H]2OC[C@H](O)[C@H](O)[C@H]2OC(C)=O)C[C@H]2[C@@H]3CC=C4C[C@@H](O)CC[C@]4(C)[C@H]3CC[C@@]21C | 78 | 1200 | 
2 | C=CCO[C@@H]1[C@@H](OC(C)=O)[C@H](O[C@H]2C[C@H]3[C@@H]4CC=C5C[C@@H](O)CC[C@]5(C)[C@H]4CC[C@]3(C)[C@@]2(O)[C@H](C)C(=O)OCCCCCCCCCCCC)OC[C@@H]1O |  | 1100 | 1700
3 | CCCCCCCCCCCCOC(=O)[C@@H](C)[C@@]1(O)[C@@H](O[C@@H]2OC[C@H](O)[C@H](O[C@@H]3OC[C@@H](O)[C@H](O)[C@H]3OC(=O)c3ccc(OC)cc3)[C@H]2OC(C)=O)C[C@H]2[C@@H]3CC=C4C[C@@H](O)CC[C@]4(C)[C@H]3CC[C@@]21C | 15 | 71 | 0.7
